Results reported in ChEMBL document CHEMBL4049407, “Positional Scanning Identifies the Molecular Determinants of a High Affinity Multi-Leucine Inhibitor for Furin and PACE4” (J Med Chem, 2017).
Active and inactive are the calls of the source. No rule for the calls is given here. Peptide text beside a SMILES is read from it. * marks the point of attachment. NH(4-amidinobenzyl) = N=C(N)c1ccc(CN*)cc1

Assays:
[1] = molecular target: T1, Proprotein convertase subtilisin/kexin type 6 (Homo sapiens, UniProt P29122); assay: Inhibition of recombinant human PACE4 expressed in drosophila S2 cells using pyrGlu-Arg-Thr-Lys-Arg-7-amido-4-methylcoumarin as substrate after 60 mins by spectrofluorometry method; format: cell-based
T1 sequence (P29122 whole entry): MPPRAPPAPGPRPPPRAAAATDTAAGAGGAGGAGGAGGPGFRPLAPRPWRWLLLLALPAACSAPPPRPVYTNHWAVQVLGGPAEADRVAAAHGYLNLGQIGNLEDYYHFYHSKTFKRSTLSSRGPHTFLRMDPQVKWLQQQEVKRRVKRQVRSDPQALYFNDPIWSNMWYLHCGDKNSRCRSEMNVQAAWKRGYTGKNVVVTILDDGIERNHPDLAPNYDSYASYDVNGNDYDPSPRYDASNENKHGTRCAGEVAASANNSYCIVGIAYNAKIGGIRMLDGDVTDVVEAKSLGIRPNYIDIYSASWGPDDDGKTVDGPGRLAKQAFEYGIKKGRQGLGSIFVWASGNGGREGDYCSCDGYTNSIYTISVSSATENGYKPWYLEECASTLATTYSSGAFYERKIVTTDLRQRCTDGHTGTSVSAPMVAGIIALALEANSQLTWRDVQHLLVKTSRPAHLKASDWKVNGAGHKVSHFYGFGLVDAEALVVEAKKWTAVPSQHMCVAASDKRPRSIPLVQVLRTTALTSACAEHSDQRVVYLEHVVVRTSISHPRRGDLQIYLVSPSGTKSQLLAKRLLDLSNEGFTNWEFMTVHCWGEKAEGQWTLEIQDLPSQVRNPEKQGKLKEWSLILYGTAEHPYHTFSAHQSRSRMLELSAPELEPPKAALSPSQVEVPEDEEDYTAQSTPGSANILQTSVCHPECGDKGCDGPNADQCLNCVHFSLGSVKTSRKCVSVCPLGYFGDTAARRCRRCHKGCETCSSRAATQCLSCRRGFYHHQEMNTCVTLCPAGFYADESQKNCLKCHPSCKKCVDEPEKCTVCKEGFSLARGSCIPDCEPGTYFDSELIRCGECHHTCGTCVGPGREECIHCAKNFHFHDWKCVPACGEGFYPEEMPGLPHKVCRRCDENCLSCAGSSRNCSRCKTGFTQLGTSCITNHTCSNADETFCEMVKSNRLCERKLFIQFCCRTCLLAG
How it was run: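 Human recombinant purified PACE4 at 2 units/100 µL (20.18 nM), in 20 mM BisTris pH 6.5, 1 mM CaCl2, 1.8 mg/mL BSA. Substrate 100 µM, KM 4.035 µM. Inhibitor 1 nM to 10 µM; 60 min at 37°C. Fluorescence ex 370 / em 460 nm. Ki by Morrison tight-binding equation; three independent experiments, mean ± SD.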

[2] = species: Homo sapiens; assay: Selectivity index, ratio of Ki for recombinant human furin expressed in drosophila S2 cells to Ki for recombinant human PACE4 expressed in drosophila S2 cells; format: cell-based
How it was run: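 Ratio Ki(furin)/Ki(PACE4). […] PACE4 buffer was BisTris pH 6.5; furin buffer was HEPES pH 7.5, or BisTris pH 6.5 for His peptides. Ki fitted by Morrison equation from three independent experiments.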

[3] = molecular target: Furin (Homo sapiens, UniProt P09958); assay: Inhibition of recombinant human furin expressed in drosophila S2 cells using pyrGlu-Arg-Thr-Lys-Arg-7-amido-4-methylcoumarin as substrate after 60 mins by spectrofluorometry method; format: cell-based
Furin, sequence (P09958 whole entry): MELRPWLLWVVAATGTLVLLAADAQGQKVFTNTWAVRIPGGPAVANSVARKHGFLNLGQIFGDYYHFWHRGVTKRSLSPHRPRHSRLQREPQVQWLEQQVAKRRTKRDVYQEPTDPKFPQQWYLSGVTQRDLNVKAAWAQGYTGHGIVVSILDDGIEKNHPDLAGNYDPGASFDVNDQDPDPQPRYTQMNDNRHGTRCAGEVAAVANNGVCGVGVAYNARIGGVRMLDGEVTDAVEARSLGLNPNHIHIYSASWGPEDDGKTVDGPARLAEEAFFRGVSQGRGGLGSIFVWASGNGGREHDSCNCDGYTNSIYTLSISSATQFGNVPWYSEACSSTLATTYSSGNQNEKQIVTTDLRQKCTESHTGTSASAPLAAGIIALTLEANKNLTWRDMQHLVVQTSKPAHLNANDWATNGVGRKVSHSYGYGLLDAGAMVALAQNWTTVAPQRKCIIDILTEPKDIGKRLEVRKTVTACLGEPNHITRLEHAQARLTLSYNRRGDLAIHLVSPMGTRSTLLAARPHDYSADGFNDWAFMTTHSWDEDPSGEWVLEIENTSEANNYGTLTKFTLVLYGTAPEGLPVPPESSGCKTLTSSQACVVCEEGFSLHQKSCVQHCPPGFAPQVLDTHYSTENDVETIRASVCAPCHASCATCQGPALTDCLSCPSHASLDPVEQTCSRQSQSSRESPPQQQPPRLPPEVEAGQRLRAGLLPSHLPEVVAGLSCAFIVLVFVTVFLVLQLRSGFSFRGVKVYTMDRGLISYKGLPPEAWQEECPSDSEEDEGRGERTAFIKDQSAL
How it was run: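 Human recombinant purified furin at 2 units/100 µL (0.54 nM), in 100 mM HEPES pH 7.5, 1 mM CaCl2, 1 mM β-mercaptoethanol, 1.8 mg/mL BSA. His-containing peptides run instead in 20 mM BisTris pH 6.5 with the same additives. Substrate 100 µM, KM 5.04 µM. Inhibitor 1 nM to 10 µM; 60 min at 37°C. Fluorescence ex 370 / em 460 nm. Ki by Morrison equation; triplicate experiments, mean ± SD.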

[4] = system: DU-145; assay: Antiproliferative activity against human DU145 cells assessed as reduction in metabolic activity at 25 to 100 uM after 72 hrs by MTT assay; format: functional, cell-based
How it was run: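 First-pass MTT screen of each library peptide on DU145 cells (RPMI 1640, 5% FBS, 1500 cells/well, poly-L-lysine plates). Peptides added 24 h after seeding at 25, 50 and 100 µM in fresh serum medium for 72 h. MTT 1 mg/mL for 4 h; 2-propanol HCl solubilisation. Activity normalised to water vehicle. Mean ± SEM of at least two independent experiments.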

| SMILES | Ki [1] [nM] | Ki [3] [nM] | Ratio Ki [2] | Activity [4] |
| --- | --- | --- | --- | --- |
| CC(=O)N[C@@H](CC(C)C)C(=O)N[C@@H](CC(C)C)C(=O)N[C@@H](CC(C)C)C(=O)N[C@@H](Cc1cnc[nH]1)C(=O)N[C@@H](CCCNC(=N)N)C(=O)N[C@H](C(=O)N[C@@H](CCCCN)C(=O)NCc1ccc(C(=N)N)cc1)C(C)C (Ac-LLLHRVK-{NH(4-amidinobenzyl)}) | 0.4 | 0.9 | 2.3 | inactive |
| CC(=O)N[C@@H](CC(C)C)C(=O)N[C@@H](CC(C)C)C(=O)N[C@@H](CC(C)C)C(=O)N[C@@H](CCCCN)C(=O)N[C@@H](CCCNC(=N)N)C(=O)N[C@H](C(=O)N[C@@H](CCCCN)C(=O)NCc1ccc(C(=N)N)cc1)C(C)C (Ac-LLLKRVK-{NH(4-amidinobenzyl)}) | 2 | 0.9 | 0.5 | inactive |
| CC(=O)N[C@@H](CC(C)C)C(=O)N[C@@H](CC(C)C)C(=O)N[C@@H](CC(C)C)C(=O)N1CCC[C@H]1C(=O)N[C@@H](CCCNC(=N)N)C(=O)N[C@H](C(=O)N[C@@H](CCCCN)C(=O)NCc1ccc(C(=N)N)cc1)C(C)C (Ac-LLLPRVK-{NH(4-amidinobenzyl)}) | 6 | 4 | 0.7 | inactive |
| CC(=O)N[C@@H](CC(C)C)C(=O)N[C@@H](CC(C)C)C(=O)N[C@@H](CC(C)C)C(=O)N[C@@H](CCCNC(=N)N)C(=O)N[C@@H](CCCNC(=N)N)C(=O)N[C@H](C(=O)N[C@@H](CCCCN)C(=O)NCc1ccc(C(=N)N)cc1)C(C)C (Ac-LLLRRVK-{NH(4-amidinobenzyl)}) | 0.2 | 0.7 | 3.5 | inactive |

Now from value to compound, other results behind:

| Ki [1] [nM] | Ki [3] [nM] | SMILES | Ratio Ki [2] | Activity [4] |
| --- | --- | --- | --- | --- |
| 46 | 38 | CC(=O)N[C@@H](CC(C)C)C(=O)N[C@@H](CC(C)C)C(=O)N[C@@H](CC(C)C)C(=O)N[C@@H](CCC(=O)O)C(=O)N[C@@H](CCCNC(=N)N)C(=O)N[C@H](C(=O)N[C@@H](CCCCN)C(=O)NCc1ccc(C(=N)N)cc1)C(C)C (Ac-LLLERVK-{NH(4-amidinobenzyl)}) | 0.8 | inactive |
| 18 | 12 | CC(=O)N[C@@H](CC(C)C)C(=O)N[C@@H](CC(C)C)C(=O)N[C@@H](CC(C)C)C(=O)NCC(=O)N[C@@H](CCCNC(=N)N)C(=O)N[C@H](C(=O)N[C@@H](CCCCN)C(=O)NCc1ccc(C(=N)N)cc1)C(C)C (Ac-LLLGRVK-{NH(4-amidinobenzyl)}) | 0.7 | inactive |
| 3.7 | 3.4 | CSCC[C@H](NC(=O)[C@H](CC(C)C)NC(=O)[C@H](CC(C)C)NC(=O)[C@H](CC(C)C)NC(C)=O)C(=O)N[C@@H](CCCNC(=N)N)C(=O)N[C@H](C(=O)N[C@@H](CCCCN)C(=O)NCc1ccc(C(=N)N)cc1)C(C)C (Ac-LLLMRVK-{NH(4-amidinobenzyl)}) | 0.9 | inactive |
| 1.7 | 3 | CC(=O)N[C@@H](CC(C)C)C(=O)N[C@@H](CC(C)C)C(=O)N[C@@H](CC(C)C)C(=O)N[C@@H](CC(N)=O)C(=O)N[C@@H](CCCNC(=N)N)C(=O)N[C@H](C(=O)N[C@@H](CCCCN)C(=O)NCc1ccc(C(=N)N)cc1)C(C)C (Ac-LLLNRVK-{NH(4-amidinobenzyl)}) | 1.8 | inactive |
| 2 | 4 | CC(=O)N[C@@H](CC(C)C)C(=O)N[C@@H](CC(C)C)C(=O)N[C@@H](CC(C)C)C(=O)N[C@@H](CO)C(=O)N[C@@H](CCCNC(=N)N)C(=O)N[C@H](C(=O)N[C@@H](CCCCN)C(=O)NCc1ccc(C(=N)N)cc1)C(C)C (Ac-LLLSRVK-{NH(4-amidinobenzyl)}) | 2 | inactive |
| 2.8 | 4.5 | CC(=O)N[C@@H](CC(C)C)C(=O)N[C@@H](CC(C)C)C(=O)N[C@@H](CC(C)C)C(=O)N[C@H](C(=O)N[C@@H](CCCNC(=N)N)C(=O)N[C@H](C(=O)N[C@@H](CCCCN)C(=O)NCc1ccc(C(=N)N)cc1)C(C)C)[C@@H](C)O (Ac-LLLTRVK-{NH(4-amidinobenzyl)}) | 1.6 | inactive |
